Experimental data reported in the M2OR odorant receptor database.
Residue numbers refer to the chain shown, from its start.

Experiments:
Settings in all cases: stereoisomer not certain
UniProt Q7TR71 = target: T1, UniProt Q7TR71
T1 sequence (whole entry): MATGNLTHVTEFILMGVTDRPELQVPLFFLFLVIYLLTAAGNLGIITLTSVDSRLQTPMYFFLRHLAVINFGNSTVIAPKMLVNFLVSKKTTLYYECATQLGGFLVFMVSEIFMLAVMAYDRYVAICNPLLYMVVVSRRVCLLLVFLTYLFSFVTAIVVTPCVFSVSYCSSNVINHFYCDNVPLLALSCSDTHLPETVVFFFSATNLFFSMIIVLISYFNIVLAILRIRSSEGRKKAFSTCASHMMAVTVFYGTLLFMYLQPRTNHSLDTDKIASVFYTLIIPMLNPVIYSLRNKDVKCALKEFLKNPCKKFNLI
How it was run: (§1)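 Whether a receptor–molecule pair is responsive (active) rests on the original authors' judgment that its measured signal was statistically different from baseline. Pairs without that judgment are non-responsive (inactive). Sources used varied assay methods, commonly transient luciferase assays in mammalian cell lines.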

UniProt Q7TR79 = target: T2, UniProt Q7TR79
T2 sequence (whole entry): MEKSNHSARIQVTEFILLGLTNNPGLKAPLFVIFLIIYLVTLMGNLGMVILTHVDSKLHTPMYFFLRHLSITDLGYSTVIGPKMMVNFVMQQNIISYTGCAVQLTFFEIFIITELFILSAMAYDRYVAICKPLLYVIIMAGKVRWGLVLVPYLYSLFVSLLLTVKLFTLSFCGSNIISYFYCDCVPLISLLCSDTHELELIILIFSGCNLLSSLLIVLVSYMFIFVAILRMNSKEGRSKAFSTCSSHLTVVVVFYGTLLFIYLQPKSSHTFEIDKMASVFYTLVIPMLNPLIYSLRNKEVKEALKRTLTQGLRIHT
How it was run: as §1

UniProt Q7TRA3 = target: T3, UniProt Q7TRA3
T3 sequence (whole entry): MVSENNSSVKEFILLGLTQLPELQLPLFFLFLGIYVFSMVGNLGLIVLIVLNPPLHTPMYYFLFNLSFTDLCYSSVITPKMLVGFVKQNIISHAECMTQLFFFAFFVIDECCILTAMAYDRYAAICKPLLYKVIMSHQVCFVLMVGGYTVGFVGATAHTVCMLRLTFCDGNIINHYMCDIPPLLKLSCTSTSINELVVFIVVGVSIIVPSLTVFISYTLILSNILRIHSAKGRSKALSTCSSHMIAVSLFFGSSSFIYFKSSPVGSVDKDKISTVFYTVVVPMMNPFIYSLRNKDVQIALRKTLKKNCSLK
How it was run: as §1

UniProt Q7TRE4 = target: T4, UniProt Q7TRE4
T4 sequence (whole entry): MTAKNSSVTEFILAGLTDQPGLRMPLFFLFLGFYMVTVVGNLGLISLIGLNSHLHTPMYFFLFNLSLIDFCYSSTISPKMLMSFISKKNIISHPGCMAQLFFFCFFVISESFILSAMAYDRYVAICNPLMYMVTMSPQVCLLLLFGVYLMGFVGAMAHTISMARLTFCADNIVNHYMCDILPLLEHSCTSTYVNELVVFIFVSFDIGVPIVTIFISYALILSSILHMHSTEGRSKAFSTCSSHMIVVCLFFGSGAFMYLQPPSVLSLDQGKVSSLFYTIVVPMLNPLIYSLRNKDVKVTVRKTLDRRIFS
How it was run: as §1

UniProt Q7TRN9 = target: T5, UniProt Q7TRN9
T5 sequence (whole entry): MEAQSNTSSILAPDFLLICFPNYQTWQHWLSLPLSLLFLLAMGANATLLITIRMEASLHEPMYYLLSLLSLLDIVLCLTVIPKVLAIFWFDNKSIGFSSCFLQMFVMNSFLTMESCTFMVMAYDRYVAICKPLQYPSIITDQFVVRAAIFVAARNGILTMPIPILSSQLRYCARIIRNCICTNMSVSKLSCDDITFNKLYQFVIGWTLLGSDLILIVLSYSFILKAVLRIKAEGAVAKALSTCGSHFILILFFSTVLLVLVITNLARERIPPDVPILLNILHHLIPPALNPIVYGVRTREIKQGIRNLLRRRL
How it was run: as §1

UniProt Q7TRR8 = target: T6, UniProt Q7TRR8
T6 sequence (whole entry): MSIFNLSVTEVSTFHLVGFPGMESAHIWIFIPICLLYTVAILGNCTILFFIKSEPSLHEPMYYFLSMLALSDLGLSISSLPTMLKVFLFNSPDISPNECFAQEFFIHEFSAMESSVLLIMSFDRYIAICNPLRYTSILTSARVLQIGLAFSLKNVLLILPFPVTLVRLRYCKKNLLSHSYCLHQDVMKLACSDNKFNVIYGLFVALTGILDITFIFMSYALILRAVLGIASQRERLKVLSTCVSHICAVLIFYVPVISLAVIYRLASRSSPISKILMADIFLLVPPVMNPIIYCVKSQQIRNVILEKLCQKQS
How it was run: as §1

UniProt Q7TRW1 = target: T7, UniProt Q7TRW1
T7 sequence (whole entry): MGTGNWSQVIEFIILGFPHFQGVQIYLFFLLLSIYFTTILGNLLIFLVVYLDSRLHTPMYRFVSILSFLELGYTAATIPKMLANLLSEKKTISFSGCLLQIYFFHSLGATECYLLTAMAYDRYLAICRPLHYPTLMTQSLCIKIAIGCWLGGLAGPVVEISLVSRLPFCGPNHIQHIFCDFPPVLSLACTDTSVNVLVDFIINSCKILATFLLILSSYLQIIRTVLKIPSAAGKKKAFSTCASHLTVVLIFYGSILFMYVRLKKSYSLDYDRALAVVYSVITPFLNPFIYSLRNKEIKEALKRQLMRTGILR
How it was run: as §1

UniProt Q7TRX0 = target: T8, UniProt Q7TRX0
T8 sequence (whole entry): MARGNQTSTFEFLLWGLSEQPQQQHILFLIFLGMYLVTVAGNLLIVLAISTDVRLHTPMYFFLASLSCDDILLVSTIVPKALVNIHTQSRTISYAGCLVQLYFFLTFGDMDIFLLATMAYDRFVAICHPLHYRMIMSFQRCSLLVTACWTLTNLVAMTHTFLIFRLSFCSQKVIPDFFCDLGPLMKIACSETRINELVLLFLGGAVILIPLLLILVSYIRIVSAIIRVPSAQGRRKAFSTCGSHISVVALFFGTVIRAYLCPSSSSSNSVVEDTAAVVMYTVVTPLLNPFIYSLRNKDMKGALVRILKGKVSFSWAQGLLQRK
How it was run: as §1

UniProt Q8VEU7 = target: T9, UniProt Q8VEU7
T9 sequence (whole entry): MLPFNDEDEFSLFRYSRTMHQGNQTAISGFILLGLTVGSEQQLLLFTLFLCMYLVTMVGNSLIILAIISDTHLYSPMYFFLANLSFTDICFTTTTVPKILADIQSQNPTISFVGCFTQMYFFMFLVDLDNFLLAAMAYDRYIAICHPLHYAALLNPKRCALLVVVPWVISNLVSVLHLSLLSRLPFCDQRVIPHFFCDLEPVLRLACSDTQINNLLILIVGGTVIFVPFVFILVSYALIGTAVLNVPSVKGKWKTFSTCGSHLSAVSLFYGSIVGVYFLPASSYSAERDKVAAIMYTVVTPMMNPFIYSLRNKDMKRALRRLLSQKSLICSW
How it was run: as §1

UniProt Q8VF05 = target: T10, UniProt Q8VF05
T10 sequence (whole entry): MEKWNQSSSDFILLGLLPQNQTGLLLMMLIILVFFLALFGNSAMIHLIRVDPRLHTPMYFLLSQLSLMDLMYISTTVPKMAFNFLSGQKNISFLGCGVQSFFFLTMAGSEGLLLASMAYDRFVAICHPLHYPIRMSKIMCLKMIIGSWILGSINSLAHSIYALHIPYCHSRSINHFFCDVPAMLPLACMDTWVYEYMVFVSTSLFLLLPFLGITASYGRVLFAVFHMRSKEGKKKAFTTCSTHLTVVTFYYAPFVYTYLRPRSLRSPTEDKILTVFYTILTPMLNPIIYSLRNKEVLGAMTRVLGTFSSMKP
How it was run: as §1

UniProt Q7TR75 = target: UniProt Q7TR75
Sequence of UniProt Q7TR75 (Q7TR75 as listed by the source): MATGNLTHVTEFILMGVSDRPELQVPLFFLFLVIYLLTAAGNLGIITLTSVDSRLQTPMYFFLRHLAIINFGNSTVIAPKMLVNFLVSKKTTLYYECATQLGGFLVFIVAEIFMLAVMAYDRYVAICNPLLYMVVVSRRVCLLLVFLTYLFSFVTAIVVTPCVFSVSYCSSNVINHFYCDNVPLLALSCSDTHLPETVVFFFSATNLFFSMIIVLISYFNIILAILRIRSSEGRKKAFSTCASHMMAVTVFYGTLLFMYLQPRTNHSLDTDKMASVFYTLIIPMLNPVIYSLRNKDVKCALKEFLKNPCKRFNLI
How it was run: as §1

UniProt Q7TRA1 = target: T11, UniProt Q7TRA1
T11 sequence (whole entry): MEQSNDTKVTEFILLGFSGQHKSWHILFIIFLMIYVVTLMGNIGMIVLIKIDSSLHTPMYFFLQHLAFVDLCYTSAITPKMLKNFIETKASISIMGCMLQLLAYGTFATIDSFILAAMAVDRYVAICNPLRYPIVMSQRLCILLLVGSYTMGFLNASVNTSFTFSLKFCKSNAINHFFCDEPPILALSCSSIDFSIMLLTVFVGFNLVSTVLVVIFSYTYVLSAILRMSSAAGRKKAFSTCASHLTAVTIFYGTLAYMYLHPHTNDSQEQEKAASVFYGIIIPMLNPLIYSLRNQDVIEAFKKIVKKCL
How it was run: as §1

UniProt Q7TRA2 = target: T12, UniProt Q7TRA2
T12 sequence (whole entry): T11 sequence (whole entry) with S18A, I86T, I94F, M95I, S112C, V208L, T219I, V221I, V305A
How it was run: as §1

UniProt Q7TRB8 = target: UniProt Q7TRB8
Sequence of UniProt Q7TRB8 (Q7TRB8 as listed by the source): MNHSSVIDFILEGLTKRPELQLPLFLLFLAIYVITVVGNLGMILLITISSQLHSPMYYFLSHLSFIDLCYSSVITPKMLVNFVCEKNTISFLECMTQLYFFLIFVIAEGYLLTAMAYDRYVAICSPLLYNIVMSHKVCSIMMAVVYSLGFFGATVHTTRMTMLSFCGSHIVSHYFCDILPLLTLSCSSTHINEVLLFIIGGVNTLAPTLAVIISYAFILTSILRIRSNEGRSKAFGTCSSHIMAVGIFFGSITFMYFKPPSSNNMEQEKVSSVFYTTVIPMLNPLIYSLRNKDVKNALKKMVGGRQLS
How it was run: as §1

UniProt Q7TS17 = target: UniProt Q7TS17
Sequence of UniProt Q7TS17 (Q7TS17 as listed by the source): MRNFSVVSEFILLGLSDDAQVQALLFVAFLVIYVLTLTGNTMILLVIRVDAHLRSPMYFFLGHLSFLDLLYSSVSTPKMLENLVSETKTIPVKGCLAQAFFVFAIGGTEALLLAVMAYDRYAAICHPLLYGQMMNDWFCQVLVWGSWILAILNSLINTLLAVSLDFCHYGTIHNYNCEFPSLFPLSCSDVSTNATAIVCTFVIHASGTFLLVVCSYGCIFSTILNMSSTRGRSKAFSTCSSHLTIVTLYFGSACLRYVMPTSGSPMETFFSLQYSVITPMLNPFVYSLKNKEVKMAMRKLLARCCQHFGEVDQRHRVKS
How it was run: as §1

UniProt Q7TS37 = target: UniProt Q7TS37
Sequence of UniProt Q7TS37 (Q7TS37 as listed by the source): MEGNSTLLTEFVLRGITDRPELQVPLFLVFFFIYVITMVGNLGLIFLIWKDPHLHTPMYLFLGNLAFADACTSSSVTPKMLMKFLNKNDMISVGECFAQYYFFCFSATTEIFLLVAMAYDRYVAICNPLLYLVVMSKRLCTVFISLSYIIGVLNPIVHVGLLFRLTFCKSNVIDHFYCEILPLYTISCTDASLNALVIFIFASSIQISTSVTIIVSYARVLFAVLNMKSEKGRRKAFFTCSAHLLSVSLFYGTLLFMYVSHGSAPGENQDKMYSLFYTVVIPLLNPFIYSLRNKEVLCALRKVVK
How it was run: as §1

UniProt Q7TS40 = target: UniProt Q7TS40
Sequence of UniProt Q7TS40 (Q7TS40 as listed by the source): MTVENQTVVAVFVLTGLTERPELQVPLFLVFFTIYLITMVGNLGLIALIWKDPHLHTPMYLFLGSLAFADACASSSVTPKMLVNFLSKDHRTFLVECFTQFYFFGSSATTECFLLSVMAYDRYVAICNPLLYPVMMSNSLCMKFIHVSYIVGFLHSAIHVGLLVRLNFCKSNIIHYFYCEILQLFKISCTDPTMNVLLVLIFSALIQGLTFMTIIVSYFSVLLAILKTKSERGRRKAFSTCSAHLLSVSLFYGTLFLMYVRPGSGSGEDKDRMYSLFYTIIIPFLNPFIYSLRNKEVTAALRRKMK
How it was run: as §1
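Further: active if original authors judged signal statistically different from baseline.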

Row | Compound | odorant receptor agonist call (UniProt Q7TR71) | odorant receptor agonist call (UniProt Q7TR79) | odorant receptor agonist call (UniProt Q7TRA3) | odorant receptor agonist call (UniProt Q7TRE4) | odorant receptor agonist call (UniProt Q7TRN9) | odorant receptor agonist call (UniProt Q7TRR8) | odorant receptor agonist call (UniProt Q7TRW1) | odorant receptor agonist call (UniProt Q7TRX0) | odorant receptor agonist call (UniProt Q8VEU7) | odorant receptor agonist call (UniProt Q8VF05) | odorant receptor agonist call (UniProt Q7TR75) | odorant receptor agonist call (UniProt Q7TRA1) | odorant receptor agonist call (UniProt Q7TRA2) | odorant receptor agonist call (UniProt Q7TRB8) | odorant receptor agonist call (UniProt Q7TS17) | odorant receptor agonist call (UniProt Q7TS37) | odorant receptor agonist call (UniProt Q7TS40)
1 | CCCCCCCO | inactive | inactive | inactive | inactive | inactive | inactive | inactive | inactive | inactive | active |  |  |  |  |  |  | 
2 | CCCCCCCCCS | inactive | inactive | inactive | inactive |  |  | inactive | inactive | inactive | inactive |  |  |  |  |  |  | 
3 | CCCCCCCCCCO | inactive | inactive | inactive | inactive |  |  | inactive | inactive | inactive | inactive |  |  |  |  |  |  | 
4 | CC12CCC(CC1=O)C2(C)C (centres undefined) | active | inactive | inactive | inactive |  |  | inactive | inactive | active | inactive |  |  |  |  |  |  | 
5 | O=C1CCOc2ccccc21 | active | inactive | active | inactive |  |  | inactive | inactive | inactive | active | active | inactive | inactive | inactive | active | active | inactive
6 | CC(=O)OCc1ccccc1 | inactive | inactive | inactive | inactive |  |  | inactive | inactive | inactive | active |  |  |  |  |  |  | 
7 | CCCCCC=O | inactive | inactive | inactive | inactive |  |  | inactive | inactive | inactive | active |  |  |  |  |  |  | 
8 | O=c1ccc2ccccc2o1 | active |  | active | active |  |  | inactive |  | inactive | inactive | active | inactive | inactive | active | active | active | inactive
9 | O=C1Cc2ccccc2O1 | inactive | inactive | inactive | inactive |  |  | inactive | inactive | inactive | inactive |  |  |  |  |  |  | 
10 | CCCCCC(=O)CC | inactive | inactive | inactive | inactive |  |  | inactive | active | inactive | active |  |  |  |  |  |  | 
11 | C=C(C)C1CCC(C)C(=O)C1 (centres undefined) | inactive | inactive | inactive | inactive |  |  | inactive | inactive | inactive | active |  |  |  |  |  |  | 
12 | CCCCCCC(C)=O | inactive | inactive | inactive | inactive |  |  | inactive | inactive | inactive | inactive |  |  |  |  |  |  | 
13 | CC(=O)OCC=C(C)C | inactive | inactive | inactive | inactive |  |  | inactive | inactive | inactive | active |  |  |  |  |  |  | 
14 | CCCCCC1=C(C)CCC1=O | inactive | inactive | inactive | inactive |  |  | inactive | inactive | inactive | active |  |  |  |  |  |  | 
15 | CCCCOC=O | inactive | inactive | inactive | inactive |  |  | inactive | inactive | inactive | inactive |  |  |  |  |  |  | 
